This is an account of results in ChEMBL document CHEMBL4699473, “Discovery of Bispecific Antagonists of Retinol Binding Protein 4 That Stabilize Transthyretin Tetramers: Scaffolding Hopping, Optimization, and Preclinical Pharmacological Evaluation as a Potential Therapy for Two Common Age-Related Comorbidities” (J Med Chem, 2020).

≈ marks a conversion by molar mass, not a printed value. Calls of active or inactive are those of the source. The calls are words filed in the database; no cut-off is given here.

As usually defined, the IC50 is the concentration needed to halve the response being measured. By inhibition is commonly meant the relative decrease from the control value, in per cent. Usually Vdss stands for a proportionality between amount in the body and measured concentration, not a real space. For orientation: Tmax means the time at which the peak concentration occurs. By Cmax is commonly meant the maximum level reached in the sampled fluid or tissue. A word on the AUC: it is concentration integrated over time.

Series [1] has as its target T1, Transthyretin (Homo sapiens, UniProt P02766). As to the kind of experiment: Stabilization of human His-tagged TTR (Gly21 to Glu147) expressed in HEK293 cells assessed as reduction in acid-induced protein aggregation by measuring reduction in high molecular aggregates at 50 uM incubated for 72 hrs at pH 4 by Western blot analysis relative to control. It is filed as cell-based. Put shortly:
(§1)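 Human TTR (2 μL of 167 μM) incubated in 50 mM sodium acetate pH 4.0, 100 mM KCl, with or without 50 μM compound (DMSO vehicle), 72 h at 37 °C. Neutralized with 500 mM sodium phosphate pH 8.0 plus CHAPS, cross-linked, then run on SDS-PAGE and anti-TTR Western blot. Pixel volumes of high-molecular-weight and monomer bands quantified. At least three independent experiments; one-way ANOVA with Holm–Sidak test.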
(In western blotting, separated proteins are transferred to a membrane and probed.)

Series [2] concerns the target T1, Transthyretin. As to the kind of experiment: Stabilization of human His-tagged TTR (Gly21 to Glu147) expressed in HEK293 cells assessed as reduction in acid-induced protein aggregation by measuring increase in TTR monomer level at 50 uM incubated for 72 hrs at pH 4 by Western blot. The series is classed as cell-based. The gist of the method: as §1
Series [3] has as its target T2, Retinol-binding protein 4 (Homo sapiens, UniProt P02753). As to the kind of experiment: Displacement of [3H]-all-trans-retinol from biotinylated human urine derived RBP4 measured after 16 hrs by scintillation proximity assay. Background: Displacement assays read how much labelled ligand stays bound in the presence of the test substance.
Series [4] deals with T1, Transthyretin. Kind of series: Displacement of FITC-diclofenac from human plasma derived TTR measured after overnight incubation by fluorescence polarization assay. It is filed as cell-free. The gist of the method:
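Incubated overnight at 4 °C, then fluorescence polarization read. Nonspecific binding defined with 500 μM unlabeled diclofenac.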
For orientation: Fluorescence polarisation rises when a labelled molecule tumbles more slowly, as on binding a larger partner.

Series [5] concerns the target T2, Retinol-binding protein 4. Kind of series: Displacement of [3H]-all-trans-retinol from MBP-tagged RBP4 (unknown origin) expressed in Escherichia coli assessed as reduction in untagged Eu-labelled TTR-RBP4 interaction measured after overnight incubation by HTRF assay.
The nature of series [6]: Oral bioavailability in CD-1 mouse at 5 mg/kg administered via gavage by LC-MS/MS analysis. The series is classed as ADME, organism-based. To be noted: in vivo. Put shortly: (§2)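 Drug-naive adult male CD-1 mice, three per group, given a single oral 5 mg/kg dose in 2% Tween 80 in 0.9% saline. Compound levels measured in blood over time. Values are the mean (SD) of the PK parameters; %F is derived against the 2 mg/kg IV group.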

Series [7] can be described thus: Stability in Sprague-Dawley rat liver microsomes assessed as parent compound remaining measured after 30 mins. The note with it: 0.5 h. It is filed as ADME, Microsome. Put shortly: (§3)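 Parent compound remaining after 30 min incubation with human, rat, mouse or cynomolgus monkey liver microsomes, expressed as %.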
Series [8] has as its target CYP3A4 (Homo sapiens, UniProt P08684). As to the kind of experiment: Inhibition of recombinant human CYP3A4 expressed in insect cell microsomes at 10 uM using fluorescence probe as substrate measured after 15 to 45 mins in presence of NADPH by fluorescence assay relative to control. The series is classed as ADME, Microsome. The note with it: time 15-45 min.
Series [9] can be described thus: Volume of distribution at steady state in CD-1 mouse at 2 mg/kg, iv by LC-MS/MS analysis. The series is classed as ADME, organism-based. To be noted: in vivo. The gist of the method:
(§4)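 Drug-naive adult male CD-1 mice, three per group, given a single IV 2 mg/kg dose in 3% dimethylacetamide/45% PEG300/12% ethanol/40% sterile water. Blood compound concentrations followed over time. C0 is the observed concentration at time zero, half-life is from the terminal elimination phase, and Vss is at steady state. Reported as mean (SD).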

The target in series [10] is CYP2C19 (Homo sapiens, UniProt P33261). Kind of series: Inhibition of recombinant human CYP2C19 expressed in insect cell microsomes at 10 uM using fluorescence probe as substrate measured after 15 to 45 mins in presence of NADPH by fluorescence assay relative to control. The series is classed as ADME, Microsome. To be noted: time 15-45 min.
CYP2C19, sequence (P33261 whole entry): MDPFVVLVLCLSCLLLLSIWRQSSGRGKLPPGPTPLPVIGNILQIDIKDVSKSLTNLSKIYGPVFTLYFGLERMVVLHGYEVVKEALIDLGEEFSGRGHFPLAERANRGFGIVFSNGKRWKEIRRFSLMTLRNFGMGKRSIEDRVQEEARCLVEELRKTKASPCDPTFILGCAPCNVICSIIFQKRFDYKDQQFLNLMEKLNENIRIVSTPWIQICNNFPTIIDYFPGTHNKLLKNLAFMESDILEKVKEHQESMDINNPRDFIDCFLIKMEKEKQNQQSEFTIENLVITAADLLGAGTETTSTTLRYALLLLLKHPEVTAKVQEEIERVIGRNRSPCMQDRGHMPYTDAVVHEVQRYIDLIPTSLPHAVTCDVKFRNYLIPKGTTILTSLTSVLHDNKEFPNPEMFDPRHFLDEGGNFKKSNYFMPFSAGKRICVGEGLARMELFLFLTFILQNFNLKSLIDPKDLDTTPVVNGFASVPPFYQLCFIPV
The target in series [11] is CYP2D6 (Homo sapiens, UniProt P10635). Kind of series: Inhibition of recombinant human CYP2D6 expressed in insect cell microsomes at 10 uM using fluorescence probe as substrate measured after 15 to 45 mins in presence of NADPH by fluorescence assay relative to control. To be noted: time 15-45 min. It is filed as ADME, Microsome.
CYP2D6, sequence (P10635 whole entry): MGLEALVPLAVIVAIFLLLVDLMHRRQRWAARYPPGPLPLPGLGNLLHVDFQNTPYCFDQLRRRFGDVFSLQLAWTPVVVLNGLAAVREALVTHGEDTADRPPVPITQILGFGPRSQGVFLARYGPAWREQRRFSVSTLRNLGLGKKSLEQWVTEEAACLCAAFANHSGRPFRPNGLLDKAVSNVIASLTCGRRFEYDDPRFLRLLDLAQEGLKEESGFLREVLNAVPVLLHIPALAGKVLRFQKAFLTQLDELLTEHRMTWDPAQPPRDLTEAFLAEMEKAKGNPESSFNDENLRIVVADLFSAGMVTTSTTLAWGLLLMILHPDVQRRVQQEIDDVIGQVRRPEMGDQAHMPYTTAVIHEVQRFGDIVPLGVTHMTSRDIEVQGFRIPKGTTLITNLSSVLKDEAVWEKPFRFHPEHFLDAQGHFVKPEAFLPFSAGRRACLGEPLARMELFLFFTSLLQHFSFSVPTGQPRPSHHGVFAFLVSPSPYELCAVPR
Series [12] has as its system Mus musculus. Kind of series: Effect on serum TTR level in CD-1 mouse at 25 mg/kg, po administered via gavage. It is filed as functional, organism-based.
Series [13] is described as follows: Apparent terminal phase half life in CD-1 mouse at 5 mg/kg, po administered via gavage by LC-MS/MS analysis. The note with it: in vivo. It is filed as ADME, organism-based. The gist of the method: as §2
Series [14] in a line: Tmax in CD-1 mouse at 5 mg/kg, po administered via gavage by LC-MS/MS analysis. It is filed as ADME, organism-based. To be noted: in vivo. The gist of the method: as §2
Series [15] can be described thus: Stability in human liver microsomes assessed as parent compound remaining measured after 30 mins. To be noted: 0.5 h. The series is classed as ADME, Microsome. The gist of the method:
as §3

Series [16] in a line: Apparent terminal phase half life in CD-1 mouse at 2 mg/kg, iv by LC-MS/MS analysis. It is filed as ADME, organism-based. To be noted: in vivo. Put shortly: as §4
Series [17] is described as follows: Stability in CD-1 mouse liver microsomes assessed as parent compound remaining measured after 30 mins. The note with it: 0.5 h. It is filed as ADME, Microsome. The gist of the method:
as §3

Series [18] is described as follows: Cmax in CD-1 mouse at 5 mg/kg, po administered via gavage by LC-MS/MS analysis. It is filed as ADME, organism-based. Also noted: route oral, dose 5 mg/kg. To be noted: in vivo. Put shortly: as §2
Series [19] can be described thus: AUC (infinity) in CD-1 mouse at 5 mg/kg, po administered via gavage by LC-MS/MS analysis. The series is classed as ADME, organism-based. To be noted: in vivo. Also noted: route oral, time infinity, dose 5 mg/kg. Put shortly:
as §2

The target in series [20] is CYP2C9 (Homo sapiens, UniProt P11712). Kind of series: Inhibition of recombinant human CYP2C9 expressed in insect cell microsomes at 10 uM using 7-methoxy-4-trifluoromethylcoumarin as substrate measured after 15 to 45 mins in presence of NADPH by fluorescence assay relative to control. To be noted: probe 7-methoxy-4-trifluoromethylcoumarin, time 15-45 min. The series is classed as ADME, Microsome.
CYP2C9, sequence (P11712 whole entry): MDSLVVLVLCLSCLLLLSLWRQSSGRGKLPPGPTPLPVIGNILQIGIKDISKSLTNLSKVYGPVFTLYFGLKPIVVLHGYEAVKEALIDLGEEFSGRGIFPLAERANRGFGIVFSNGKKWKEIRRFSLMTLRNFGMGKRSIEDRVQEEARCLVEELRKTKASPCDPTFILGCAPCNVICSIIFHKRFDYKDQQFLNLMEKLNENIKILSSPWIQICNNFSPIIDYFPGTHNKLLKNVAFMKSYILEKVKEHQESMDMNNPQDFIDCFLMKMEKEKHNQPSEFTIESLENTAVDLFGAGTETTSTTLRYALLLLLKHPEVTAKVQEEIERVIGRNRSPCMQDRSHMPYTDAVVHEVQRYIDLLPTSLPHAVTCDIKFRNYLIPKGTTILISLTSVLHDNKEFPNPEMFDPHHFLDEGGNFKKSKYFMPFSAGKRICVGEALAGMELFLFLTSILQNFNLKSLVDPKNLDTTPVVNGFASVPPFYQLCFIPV

The nature of series [21]: In vivo antagonist activity at TTR-RBP4 complex in CD-1 mouse assessed as reduction in serum RBP4 level at 25 mg/kg, po administered via gavage measured after 24 hrs by ELISA relative to control. The series is classed as functional. Details: scale not given: the % may be the effect or the level left. The gist of the method: (§5)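 Male mice received a single oral dose of 25 mg/kg; serum RBP4 was followed over time, with the 6 h and 24 h points reported as % reduction. Three mice per group; values are mean ± SD.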

The nature of series [22]: Stability in cynomolgus monkey liver microsomes assessed as parent compound remaining measured after 30 mins. The series is classed as ADME, Macaca fascicularis, Microsome. The note with it: 0.5 h. Put shortly:
as §3

A short description of series [23]: Initial drug level in CD-1 mouse at 2 mg/kg, iv by LC-MS/MS analysis. It is filed as ADME, organism-based. To be noted: in vivo. The gist of the method: as §4
Series [24] can be described thus: Kinetic solubility of the compound in pH 7.4 PBS buffer by UV/VIS-HPLC method. It is filed as physicochemical. The note with it: read-out: Kinetic_solubility. Put shortly:
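Kinetic solubility measured in buffer at pH 7.4.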

Series [25] in a line: In vivo antagonist activity at TTR-RBP4 complex in CD-1 mouse assessed as reduction in serum RBP4 level at 25 mg/kg, po administered via gavage measured after 6 hrs by ELISA relative to control. It is filed as functional. Details: scale not given: the % may be the effect or the level left. The gist of the method: as §5

CYP3A4, sequence (P08684 whole entry): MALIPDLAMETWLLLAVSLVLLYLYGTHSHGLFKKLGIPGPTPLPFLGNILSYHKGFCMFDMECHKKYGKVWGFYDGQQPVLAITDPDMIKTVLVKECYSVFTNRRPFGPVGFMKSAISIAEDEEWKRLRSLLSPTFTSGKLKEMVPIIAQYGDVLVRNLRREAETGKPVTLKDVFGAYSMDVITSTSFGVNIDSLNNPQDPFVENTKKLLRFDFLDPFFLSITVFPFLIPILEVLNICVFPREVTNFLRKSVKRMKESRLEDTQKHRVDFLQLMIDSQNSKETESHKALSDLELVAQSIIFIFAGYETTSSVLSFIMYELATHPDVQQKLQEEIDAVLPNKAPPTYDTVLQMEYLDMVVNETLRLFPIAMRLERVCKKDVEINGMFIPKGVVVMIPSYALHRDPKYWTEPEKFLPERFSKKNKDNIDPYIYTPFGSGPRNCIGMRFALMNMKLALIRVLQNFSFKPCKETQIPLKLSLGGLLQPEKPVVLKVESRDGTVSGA

Take `O=C(O)c1ccc2nc(-c3cc(Cl)cc(Cl)c3)oc2c1`: the fold change (FC) in series [1] stood at 3.6. Moreover, the result in series [2] was Active.

Consider `Cc1cc(C(=O)O)nc(N2CC(Oc3ccccc3C(F)(F)F)C2)n1`, for which the IC50 in series [3] was over 3000 nM.

`Cc1cc(C(=O)O)nc(N2CCC(COc3cccc(Cl)c3C(F)(F)F)C2)n1` (racemic): the IC50 in [4] was 3900 nM; in [3], 180 nM.

For the molecule `COc1ccc(C(F)(F)F)c(OCC2CCN(c3nc(C)cc(C(=O)O)n3)C2)c1` (racemic), the IC50 in [4] was over 30000 nM; in series [3] it was over 3000 nM.

Take `Cc1cc(C(=O)O)nc(N2CCC(COc3cc(C(F)(F)F)cc(C(F)(F)F)c3)C2)n1` (racemic): the IC50 in series [4] is over 30000 nM; in series [3], 1600 nM.

For `Cc1cc(C(=O)O)nc(N2CCC(COc3ccc(F)cc3C(F)(F)F)C2)n1` (racemic), the IC50 in series [4] turned out to be 3900 nM; in series [3] it was 240 nM; in [5], 870 nM.

As to `CC1=C(/C=C/C(C)=C/C=C/C(C)=C/CO)C(C)(C)CCC1`, the result in [2] was Active.

`Cc1cc(C(=O)O)nc(N2CCC(COc3ccccc3C(F)(F)F)C2)n1` (racemic): the F in series [6] is listed as 52%. In addition, the Stabilty in series [7] is given as 93%; in series [15], 105%; in series [17], 95%; in series [22], 103%. For the same molecule, the fold change (FC) in series [1] is 4.7. For the same molecule, the inhibition at 10 µM is 2.2% in series [8], 8% in series [10], 18.1% in [11] and 0% in series [20]. Besides, the Vdss in [9] stood at 0.518 L/kg. Moreover, the result in series [12] was inactive. The outcome in [2] was Active. Besides, in series [13], the t1/2 was 9.9 h. The Tmax in series [14] stood at 0.83 h. Moreover, the “beta t1/2” value in [16] amounted to 8.6 h. This molecule also gave a Cmax in series [18] of 3030 ng/mL. Also, the AUC in series [19] was found to be 52439 ng·h/mL. For the same molecule, the Activity is 64% in [21] and 81% in series [25]. The C0 in series [23] was 9129 ng/mL. The solubility kinetic in series [24] is 187 µM (≈ 71.5 µg/mL).
